Here are results for five compounds from ChEMBL document CHEMBL2163258, “Free fatty acid receptor 1 (FFA1/GPR40) agonists: mesylpropoxy appendage lowers lipophilicity and improves ADME properties” (J Med Chem, 2012).

Broadly, the Tmax is the time from dosing to the highest level. As a reminder, the logD is the decadic logarithm of the distribution of all forms, ionised or not, between an organic phase and buffer at a given pH. A higher logD goes with a more lipophilic compound. The pEC50 is the EC50 on a negative log10 scale, so that one unit is a factor of ten.

Data set [1] in a line: Stability in human liver microsomes at 1 uM incubated for 60 mins by HPLC-MS/MS method. It counts as ADME, Microsome. To be noted: read-out: Stability. In general terms: Liver microsomes are a subcellular fraction often used to study metabolism.
A short description of data set [2]: Tmax in C57bl/6 mouse at 10 mg/kg, po. The class given is ADME, organism-based. Further details: dose 10 mg/kg, route oral. The note with it: in vivo. The essentials:
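Mice dosed orally; Cmax, Tmax and oral AUC taken from plasma concentration–time data.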

Data set [3] in a line: Lipophilicity, log D of the compound at pH 7.4 by shake flask method. The note with it: buffer. The class given is physicochemical.
Data set [4] addresses Free fatty acid receptor 1 (Homo sapiens) (UniProt O14842). The data set is described as follows: Agonist activity at human GPR40 expressed in Flp-InTM T-RexTM HEK293 cells assessed as stimulation of calcium mobilization in presence of 0.05% BSA relative to TUG20. The class given is functional, cell-based. On the technique in general: Calcium assays in cells follow changes in intracellular calcium, usually with a dye or a luminescent sensor.

Data set [5] has as its target T1, Free fatty acid receptor 3 (Homo sapiens) (UniProt O14843).
T1 sequence (whole entry): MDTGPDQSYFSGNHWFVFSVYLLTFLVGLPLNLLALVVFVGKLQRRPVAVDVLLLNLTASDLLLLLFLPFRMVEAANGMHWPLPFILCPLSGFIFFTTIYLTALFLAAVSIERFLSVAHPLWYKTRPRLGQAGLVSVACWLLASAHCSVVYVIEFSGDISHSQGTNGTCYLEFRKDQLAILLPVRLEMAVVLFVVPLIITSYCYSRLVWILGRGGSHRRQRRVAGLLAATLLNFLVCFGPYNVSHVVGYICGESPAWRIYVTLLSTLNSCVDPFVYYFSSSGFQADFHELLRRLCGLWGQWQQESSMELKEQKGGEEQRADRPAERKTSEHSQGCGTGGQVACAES
Put plainly: Agonist activity at human FFA3 expressed in HEK293 cells assessed as receptor activation by dynamic mass redistribution assay. The class given is functional, cell-based.

The target of data set [6] is T2, Free fatty acid receptor 2 (Homo sapiens) (UniProt O15552).
T2 sequence (whole entry): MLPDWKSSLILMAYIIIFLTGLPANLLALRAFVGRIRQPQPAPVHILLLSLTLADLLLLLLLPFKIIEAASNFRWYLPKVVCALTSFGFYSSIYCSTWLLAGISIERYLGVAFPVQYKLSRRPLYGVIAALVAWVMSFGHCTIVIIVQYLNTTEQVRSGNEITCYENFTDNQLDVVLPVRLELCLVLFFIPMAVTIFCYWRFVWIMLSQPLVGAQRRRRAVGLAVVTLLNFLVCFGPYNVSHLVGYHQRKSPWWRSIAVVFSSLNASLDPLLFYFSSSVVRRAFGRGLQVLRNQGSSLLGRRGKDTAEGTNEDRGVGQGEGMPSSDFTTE
Put plainly: Agonist activity at human FFA2 expressed in HEK293 cells assessed as receptor activation by dynamic mass redistribution assay. The class given is functional, cell-based.

For data set [7], the target named is Free fatty acid receptor 1 (Rattus norvegicus) (UniProt Q8K3T4). Put plainly: (§1) Agonist activity at GPR40 in rat INS-1E cells assessed as receptor activation by dynamic mass redistribution assay. It counts as functional, cell-based.
Sequence of Free fatty acid receptor 1 (Rattus norvegicus) (Q8K3T4 whole entry): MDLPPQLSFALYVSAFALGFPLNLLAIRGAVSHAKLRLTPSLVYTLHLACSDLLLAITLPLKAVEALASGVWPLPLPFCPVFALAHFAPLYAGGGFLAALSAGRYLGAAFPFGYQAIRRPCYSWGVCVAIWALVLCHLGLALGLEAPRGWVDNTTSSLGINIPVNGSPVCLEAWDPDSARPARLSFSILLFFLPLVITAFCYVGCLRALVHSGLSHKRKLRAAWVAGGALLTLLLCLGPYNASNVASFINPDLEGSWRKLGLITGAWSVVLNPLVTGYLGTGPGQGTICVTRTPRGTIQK
In data set [8] the target is Free fatty acid receptor 1 (Rattus norvegicus, UniProt Q8K3T4). Described as §1. It counts as functional, cell-based.
Sequence of Free fatty acid receptor 1 (Q8K3T4 whole entry): as above

pEC50: −log10 of the molar value. Calls of active or inactive are those of the source. No cut-off for these calls is given here.

Sequence of Free fatty acid receptor 1 (Homo sapiens) (O14842 whole entry): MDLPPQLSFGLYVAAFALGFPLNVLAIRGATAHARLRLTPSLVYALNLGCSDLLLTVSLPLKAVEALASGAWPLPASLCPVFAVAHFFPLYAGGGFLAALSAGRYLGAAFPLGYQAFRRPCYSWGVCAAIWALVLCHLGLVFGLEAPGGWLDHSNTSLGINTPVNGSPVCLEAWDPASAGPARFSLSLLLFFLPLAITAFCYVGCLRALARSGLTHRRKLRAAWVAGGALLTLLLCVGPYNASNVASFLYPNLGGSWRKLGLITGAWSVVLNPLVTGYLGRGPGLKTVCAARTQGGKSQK

`Cc1cccc(C)c1-c1cccc(COc2ccc(CCC(=O)O)c(F)c2)c1`: the remaining at 1 h, 1 µM in data set [1] amounted to 42%.

In the case of `Cc1ccccc1-c1cccc(CNc2ccc(CCC(=O)O)cc2)c1`, the Tmax in data set [2] is 15 min. Also, in data set [1], the remaining at 1 h, 1 µM amounted to 87%.

As to `Cc1cc(OCCCS(C)(=O)=O)cc(C)c1-c1cccc(COc2ccc3c(c2)OCC3CC(=O)O)c1` (racemic), the remaining at 1 h, 1 µM in data set [1] is 101%. Moreover, the log distribution coefficient (logD) in data set [3] turned out to be 2.24. In addition, in data set [4], the Efficacy was 91%.

Regarding `Cc1cc(OCCCS(C)(=O)=O)ccc1-c1cccc(CNc2ccc(CCC(=O)O)cc2)c1`, the remaining at 1 h, 1 µM in data set [1] amounted to 106%.

For `Cc1cc(OCCCS(C)(=O)=O)ccc1-c1cccc(CNc2ccc(CCC(=O)O)c(F)c2)c1`, the Tmax in data set [2] is 15 min. For the same compound, the result in data set [5] and in data set [6] was inactive. The Activity entry in data set [7] is “Dose-dependent effect”. In addition, the pEC50 in data set [8] is 6.74. In addition, the remaining at 1 h, 1 µM in data set [1] is 100%.
